HTR1E antagonist: 5-HT1E receptor antagonists, primary screen, cell-based, HTS; CHO 5-HT1E Ga15 NFAT-bla reporter, FRET, antagonist; inhibition, % at 6 µM; hit rate 0.99% among 65,000;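 active = inhibition above a set limit, the mean inhibition across every tested compound plus 3 SD, cut at about 29% in these data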;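 also: signal is the 460 over 535 nm emission ratio of beta-lactamase substrate; 0% = agonist plus DMSO wells and 100% = wells without agonist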
HTR1E agonist: 5-HT1E receptor agonists, primary screen, cell-based, HTS; 5-hydroxytryptamine receptor 1E (Homo sapiens), P28566; hit rate 0.69% among 65,000; AID 574, 2007; activation, % at 6 µM; CHO 5-HT1E Ga15 NFAT-bla reporter, FRET; 0% DMSO wells, 100% control agonist wells;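 active = activation above a set limit, the screen-wide mean activation plus 3 SD, cut at about 8.5% in these data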;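 also: 100% = positive control agonist at 1 µM giving full maximal response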
5HT1a ag: human 5-HT1a receptor agonists, primary screen, cell-based, CHO, Ga15 NFAT-bla reporter; 5-hydroxytryptamine receptor 1A (Homo sapiens), P08908; hit rate 0.56% among 65,000; CHO 5-HT1a Ga15 NFAT-bla reporter, FRET ratio; 0% basal, 100% maximal reference agonist; AID 567, 2006; activation, % at 10 µM;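 active = activation above the screen-wide mean activation plus 3 SD, cut at about 19% in these data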;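 also: 0% = DMSO wells and 100% = 5-CT at EC100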
Target sequence (P08908 whole entry, looked up): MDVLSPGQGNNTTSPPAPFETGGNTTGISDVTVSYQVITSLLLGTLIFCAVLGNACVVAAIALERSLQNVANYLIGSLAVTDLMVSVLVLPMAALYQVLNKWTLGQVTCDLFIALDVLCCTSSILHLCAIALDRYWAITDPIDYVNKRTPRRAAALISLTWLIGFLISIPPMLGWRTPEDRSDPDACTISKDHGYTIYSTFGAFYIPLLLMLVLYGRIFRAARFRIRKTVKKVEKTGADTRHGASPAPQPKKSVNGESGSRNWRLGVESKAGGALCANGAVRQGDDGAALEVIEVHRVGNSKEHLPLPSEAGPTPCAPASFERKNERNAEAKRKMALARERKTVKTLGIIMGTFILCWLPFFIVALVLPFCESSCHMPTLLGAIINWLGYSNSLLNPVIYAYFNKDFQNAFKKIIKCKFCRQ
S1P1 ag pot: S1P1 agonists and agonism potentiators, primary screen, cell-based, primary and confirmation screens, CRE-bla reporter. Sphingosine 1-phosphate receptor 1 (Homo sapiens), P21453. S1P1 CRE-bla cells, forskolin, beta-lactamase FRET, potentiator mode; S1P1 agonist co-added at EC20, 2 nM; 100% = saturating reference agonist, 0% = basal. activation, % at 9.5 µM. hit rate 0.57% among 56,000;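 active = activation above a cutoff set at the mean activation of all tested compounds plus 3 SD, cut at about 54% in these data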;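 also: forskolin at 4 µM as EC80 and the EC20 agonist is SEW2871; 100% = SEW2871 at its EC100 plus forskolin at EC80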
S1P3 ag: human S1P3 receptor agonists, primary screen, cell-based, primary and confirmation, NFAT-BLA reporter. hit rate 0.1% among 60,000. S1P3 NFAT-BLA reporter cells, agonism, FRET ratio; relative to 1 µM S1P, basal subtracted. Sphingosine 1-phosphate receptor 3 (Homo sapiens), Q99500. AID 373, 2006. activation, % at 4.5 µM;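 active = activation above the screen-wide mean plus 3 SD, cut at about 4.5% in these data, passing the limit was not always enough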
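Assay system: CHO cells stably expressing human S1P3, Gα16 and NFAT-β-lactamase reporter. Timing: overnight plating, 4 h compound 37 °C, 2 h substrate RT. Signal: β-lactamase FRET emission ratio 460/535 nm. Measure: percent activation versus median 1 µM S1P response, basal-subtracted, per plate. Repeats: primary screen single test, confirmation screen in triplicate.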
5-HT1A blocker: human 5-HT1a receptor antagonists, primary screen, cell-based, CHO, Ga15 NFAT-bla reporter; inhibition, % at 10 µM; 5-hydroxytryptamine receptor 1A (Homo sapiens), P08908; CHO 5-HT1a Ga15 NFAT-bla reporter, antagonist mode; hit rate 0.68% among 62,000;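 active = inhibition above the mean of all tested compounds plus 3 SD, cut at about 43% in these data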;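 also: receptor stimulated by 5-CT agonist at 100 nM near EC80; beta-lactamase reporter measured by ratiometric fluorescence of a cleavable substrate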
Numbers without * were called inactive; / = not tested or not shown. This is a sample that favours compounds with a hit; in the whole collection about 2.9% have one here.

SMILES	HTR1E antagonist	HTR1E agonist	5HT1a ag	S1P1 ag pot	S1P3 ag	5-HT1A blocker
c1ccc(CSCc2cn3ccsc3n2)cc1	-11	0	-3	4	-1	-3
CCCS(=O)(=O)N1CCCC(C(=O)NCCN2CCC(Cc3ccccc3)CC2)C1 (configuration not stated)	-4	0	-2	-28	0	46*
CN=Cc1sc2ccccc2c1O	6	1	1	-4	-1	3
O=C(Nc1ccc(-c2nc3ncccc3o2)cc1)c1ccco1	-11	-1	0	/	0	10
CCOc1cc(S(=O)(=O)NC2CCCC2)ccc1Cl	-3	15*	0	/	-2	-10
Cc1cc(C(=O)CSc2nnnn2C)c(C)n1-c1cccc(F)c1	-3	0	-1	93*	3	-13
COc1ccc(-n2ncc3c(N(C)C4CCCCC4)ncnc32)cc1	-11	2	31*	34	0	-4
COc1ccc(CCN2CC(C#N)=C3c4cc(OC)c(OC)cc4CCN3C2)cc1OC	38*	2	2	-10	-1	11
COc1ccc2[nH]c(O)c(NC(C)=O)c2c1	5	13*	-1	5	-1	-3
CCOC(=O)c1cnc(SC2CCc3ccccc3C2=O)nc1N (configuration not stated)	-4	-1	2	-11	-1	4
O=C(O)C(Cc1c[nH]c2ccccc12)NS(=O)(=O)c1cccc2nsnc12 (configuration not stated)	-2	0	-4	-9	-2	/
CC1CN(Cc2nc3c(c(=O)n(C)c(=O)n3C)n2Cc2ccc(Cl)cc2)CC(C)O1 (configuration not stated)	-2	0	0	-10	0	10
CCn1c2ccccc2c2nc3cc(OC)c(OC)cc3nc21	45*	2	5	-79	1	7
COc1cc(C(=O)OCn2nnc3ccccc3c2=O)cc(OC)c1OC	6	1	1	/	/	-6
COc1cccc(N2CC(O)=C(c3nc4ccccc4c(=O)[nH]3)C2=N)c1	34*	-1	-1	/	/	16
COc1ccccc1N=c1oc2cc(O)ccc2cc1C(N)=O	-25	19*	45*	-52	2	-92
Cc1ccc(C(N)=S)c(C)c1	13	0	-3	24	-1	1
CCCC(=O)C1C(=O)CC(C)(C)C(c2cc(C)no2)C1=O (configuration not stated)	-2	0	0	/	0	-7
O=C(O)C1C2C=CC(C2)C1C(=O)NCCc1cccc(Cl)c1 (configuration not stated)	8	12*	8	/	0	0
CCCCOc1ccc(CN(C)c2ncnc(N)n2)cc1	32*	0	0	4	-6	/
CN1/C(=C\C(=O)c2ccco2)C(C)(C)c2ccccc21	6	1	4	26	2	19
COc1ccc(CCNC(=O)c2c(O)c3c([nH]c2=O)CCCC3)cc1OC	2	0	0	-62	0	-8
Cc1ccc(S(=O)(=O)N2CCCCC2)cc1C(=O)Nc1ncn[nH]1	9	1	1	0	0	10
COc1cccc(N2CCN(C(=O)c3ccc(=O)oc3)CC2C)c1 (configuration not stated)	1	12*	2	-7	-4	/
COc1cc(CC(=O)NCc2ccc3c(c2)OCO3)cc(OC)c1OC	0	1	0	13	0	-2
SMILES	HTR1E antagonist	HTR1E agonist	5HT1a ag	S1P1 ag pot	S1P3 ag	5-HT1A blocker
NC(=O)c1oc2ccc(Cl)cc2c1N	-2	-1	2	10	-1	1
COc1ccccc1N1CCN(Cc2ccco2)CC1	0	9.2*	-4	0	0	16
CSc1ccc(/C=N/n2c(C)cc(C)cc2=O)cc1	4	0	-2	-17	-1	-6
COc1ccccc1NC(=O)c1cc2ccc(O)cc2o/c1=N\O	17	1	3	-4	0	7
N#Cc1nc(COc2ccccc2)oc1N1CCN(Cc2ccccc2)CC1	5	-2	-5	3	-1	46*
CCOC(=O)c1nc(S(C)(=O)=O)ncc1Cl	75*	0	-2	-54	0	86*
O=C(O)CCC(=O)Nc1ccc(Br)cn1	2	0	-1	-14	0	6
COc1ccccc1NC(=O)NCc1ccc2c(c1)OCO2	-4	2	-1	-15	0	6
OC(CNCCc1ccc(Cl)cc1)COCc1ccco1 (configuration not stated)	4	9.5*	0	3	0	4
CCOC(=O)c1[nH]c(C)c(C(=O)Nc2cc(OC)ccc2OC)c1C	49*	-1	-3	5	0	20
CCN(CC)CCOC(=O)c1cccc(Br)c1	1	11*	0	18	-1	14
CCCCC(=O)NC(Nc1nc(C2CC2)cs1)(C(=O)OCC)C(F)(F)F (configuration not stated)	11	0	0	-20	5.3*	16
O=C1c2oc3ccc(F)cc3c(=O)c2C(c2cccc(O)c2)N1CCCN1CCOCC1 (configuration not stated)	-1	30*	0	3	0	-14
CCOC(=O)c1[nH]c(C)c(C(=O)Nc2ccccc2C)c1C	23	0	1	28	-1	17
COc1ccc(S(=O)(=O)NCC(=O)N(CC(=O)NCC2CCCO2)c2c(C)cccc2C)cc1 (configuration not stated)	4	-1	-2	4	0	-11
Cc1ccc(-c2noc(CCC(=O)NCCc3ccccc3Cl)n2)cc1	1	21*	-1	0	-1	14
O=C(O)C1CC=CCC1C(=O)Nc1cccc(Cl)c1 (configuration not stated)	-14	0	-3	-4	-2	-2
